Results on three compounds are retold here after PMC5484360 (Journal of Applied Toxicology, 2017).

Data set [1] is classed as in vitro ADME. As to conditions: Protocol 1, pig skin, 30 min exposure, infinite dose, mean (%CV). The gist of the method: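 Pig skin was shaved, trimmed to 2–3 mm and defatted, then mounted as 32 mm discs in Franz cells over 9 g l–1 NaCl and equilibrated 1 h at 32°C with stirring. Infinite dose (350 μl cm–2), 30 min exposure, excess removed, then 15 weighed tape strips over 18 mm, extracted with methanol. HSC came from TEWL; depth profiles were fitted to Fick's 2nd-law solution for KSC/v and DSC/HSC².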

The format of data set [2] is in vitro ADME, human. Particulars: Protocol 2B; for Jss (steady state flux through the SC) / kp (permeation coefficient) / Mass balance / tlag (lag time): human SC; for Mass balance: 22 h; for tlag (lag time): from non-linear regression of cumulative amount penetrated vs. time. An outline of the steps:
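Isolated SC on 0.22 μm SuPor membrane, thickness by digital micrometer; flow-through cells at 32°C, stirred, receptor DPBS+ at 25 μl/min, equilibrated ≥30 min before dosing; 22 h occluded incubation; donor sampled pre/post; SC dissolved in 1M NaOH, radioactivity counted with washes for mass balance. Jss from earliest linear slope, membrane-corrected; kp = Jss/C; KSC/v·HSC and DSC/HSC² by non-linear Fick's-second-law fit of cumulative absorbed vs time.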

Data set [3] is classed as in vitro ADME, human.
Setting [4] is: human skin, Equation (10) non-linear regression, mean (%CV).
[5] abbreviates: Protocol 1, human skin, 30 min exposure, infinite dose, mean (%CV).

Read-outs that look alike come from different tables or passages of the source.

Regarding `CCOc1ccc2ccc(=O)oc2c1` [7‐Ethoxycoumarin], the “DSC/HSC ^2” value is 0.10 (44%) h^‐1 in data set [1], 0.078 (26%) h^‐1 in data set [2] (setting [4]) and 0.030 (55%) h^‐1 in data set [3] (setting [5]). Further, the KSC/v in data set [1] is 89.5 (4.6%); in data set [1] (listed as 7‐EC) it was 89.5; in data set [2] (setting [4]), 0.019 (34%); in data set [3] (setting [5]), 39.5 (19%); in data set [3] (Protocol 1, human skin, 30 min exposure, infinite dose, mean (%CV), listed as 7‐EC) it was 39.5; in data set [3] (Protocol 1, single human donor in duplicate, 30 min exposure) it was 34.5 ± 6.4. Moreover, the KSC/v in data set [3] (Protocol 1, single human donor in duplicate, 90 min exposure) came out at 46.0 ± 1.4. Also, the “Jss (steady state flux through the SC)” value in data set [2] worked out at 225 ng/cm^2. Moreover, the “kp (permeation coefficient)” value in data set [2] amounted to 0.095 ± 0.188 ×10⁻⁶ cm/s. The compound further returned a Mass balance in data set [2] of 97.3 ± 1.4%. Also, the “tlag (lag time)” value in data set [2] came out at 0.001 ± 0.004 h.

Turning to `Cn1c(=O)c2c(ncn2C)n(C)c1=O` [Caffeine], the KSC/v in data set [1] is given as 1.27 (31%); in data set [1] (listed as caffeine), 1.27; in data set [2] (setting [4]) it was 2.63 (70%); in data set [3] (setting [5]), 2.68 (20%); in data set [3] (Protocol 1, human skin, 30 min exposure, infinite dose, mean (%CV), listed as caffeine), 2.68. The “Jss (steady state flux through the SC)” value in data set [2] is 1261429 ng/cm^2. In addition, in data set [2], the “kp (permeation coefficient)” value is 0.154 ± 0.111 ×10⁻⁶ cm/s. The compound further gave a Mass balance in data set [2] of 99.7 ± 1.3%. Moreover, in data set [2], the “tlag (lag time)” value is 1.82 ± 1.02 h.

In the case of `Oc1cccc(O)c1` [Resorcinol], in data set [2], the “Jss (steady state flux through the SC)” value turned out to be 2699031 ng/cm^2, the “kp (permeation coefficient)” value is 0.233 ± 0.133 ×10⁻⁶ cm/s, the Mass balance is listed as 99.2 ± 2.5% and the “tlag (lag time)” value worked out at 2.13 ± 0.16 h.
